Screens: PubChem BioAssay, Broad Institute
RAD54 inh = RAD54 (human) branch migration inhibition. Q92698. RAD54 Holliday junction branch migration, FAM/BHQ fluorescence. inhibition, % at 10.4 µM. 360,000 compounds, 0.14% hits;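 active = mean normalized replicate activity at least 40 and at least half of replicates scoring 40 or more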;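 note: 0% = median of neutral control wells and 100% = median of positive control wells; inhibitors cause a drop in the FAM fluorescence signal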
RAD52 anneal inh = blocks human RAD52 DNA annealing. P43351. recombinant RAD52 DNA annealing, FRET fluorescence. inhibition, % at 18.7 µM. 360,000 compounds, 0.46% hits;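 active = every replicate showing at least 50% inhibition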
FN deposition inh = fibronectin deposition inhibition; AH1F fibroblasts, Alexa488-fibronectin deposition fluorescence, overnight; inhibition, % at 12.6 µM; 350,000 compounds, 0.086% hits; AID 743247;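 active = mean inhibition across replicates of 30% or more, regardless of how many single replicates reach that level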;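 note: positive control wells lacked labelled fibronectin entirely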
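Material: AH1F fibroblast monolayer depositing Alexa488-labelled fibronectin into matrix | Input: 10000 AH1F cells/well | Medium: DMEM plus 2% serum, read in PBS | Reagent: Alexa488-fibronectin, 24 nM final in well | Compound dosing: One dose per compound, pinned | Schedule: 1 h adhesion, overnight exposure | Measured by: Fluorescence at 485 nm excitation, 525 nm emission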
PAX8 inh HTS = lowers PAX8-driven luciferase in RMG-I cells | RMG-I TPO-luciferase reporter, SteadyGlo, 24 h | AID 652154 | inhibition, % at 12.6 µM | 360,000 compounds, 1.2% hits;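 active = mean replicate inhibition at least 60% with every replicate also reaching 60%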;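 note: luciferase light reporting Pax8 driven TPO promoter activity; plate controls were median of neutral control wells for no effect and mitoxantrone controls for full effect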
* = called active by the depositor; ! = not confirmed by another sample. Only some compounds are listed: those with a hit (about 1.3% of all), similar ones and a draw of the others.

For CCOc1ccc(N2CC(O)(c3ccc(F)cc3)[N+]3=C2CCCC3)cc1 (centres undefined) the results were RAD52 anneal inh -2.6 and PAX8 inh HTS 19.4.
Screening O=C(Nc1ccc2c(c1)OCO2)N1[C@@H]2CNC[C@H]1C2c1ccc(/C=C/c2ccccc2)cc1 (some centres undefined) returned RAD52 anneal inh 60.5* and FN deposition inh -0.2.
`COc1cccc(C(=O)Nc2nc(-c3ccc(S(=O)(=O)N4CCOCC4)cc3)cs2)c1` gave RAD54 inh -3.9.
COc1cc2c(cc1NC(=O)COC(=O)C(CCSC)NC(=O)c1ccccc1Cl)oc1ccccc12 (centres undefined) was read as RAD52 anneal inh -32.8, FN deposition inh 3.6 and PAX8 inh HTS 62.2*.
`O=C(Nc1ccc(Cl)cc1)N1[C@@H]2CNC[C@H]1C2c1ccc(/C=C/c2ccccc2)cc1` (some centres undefined) gave RAD52 anneal inh 67.2*! and FN deposition inh -4.9.
`CCCCCCCCCCOC(=O)Cn1c(COc2ccccc2C)[n+](C)c2ccccc21` gave RAD54 inh inconclusive and RAD52 anneal inh 82.9*.
For CCCCCCCn1c2c(c(=N)c3c1CCC3)CCCC2 the results were RAD52 anneal inh -4.8, FN deposition inh -3.7 and PAX8 inh HTS 93.5*.
CC[N+](CC)(CC)CCOc1ccc(/C=C/c2ccccc2)cc1 was read as RAD54 inh -4.2, RAD52 anneal inh 31.8, FN deposition inh -3.9 and PAX8 inh HTS 95.5*.
`C[C@@H]1CN([C@@H](C)CO)S(=O)(=O)c2ccc(/C=C/c3ccccc3)cc2O[C@H]1CN(C)C(=O)c1ccccc1` gave RAD54 inh -2.9, FN deposition inh -14.8 and PAX8 inh HTS 70.9*.
For CCN(CC)CCCN(C(=O)c1ccccc1C)c1nc(-c2ccc(OC)cc2)cs1 the results were RAD54 inh 20.9, RAD52 anneal inh 30.7, FN deposition inh 5.5 and PAX8 inh HTS 4.2.
S=C(Nc1ccccc1)N1CCCCCC1 was read as RAD54 inh 7.3, FN deposition inh 5.3 and PAX8 inh HTS -16.2.
COc1ccc(NC(=O)/C(Cl)=C(/Cl)S(=O)Cc2ccc(Cl)cc2)cn1 (centres undefined) was read as RAD52 anneal inh -24.3, FN deposition inh 55.3* and PAX8 inh HTS 88.1*.
`CCCC#Cc1ccc([C@@H]2[C@@H](C#N)N(C(=O)C3CCCCC3)[C@H]2CO)cc1` gave RAD54 inh 11.5, RAD52 anneal inh -63.7, FN deposition inh -11.0 and PAX8 inh HTS 82.5*.
Screening CC=Cc1ccc2n(c1=O)C[C@H]1[C@H](CO)[C@@H](C(=O)NCc3ccc4c(c3)OCO4)[C@@H]2N1C(=O)C1CC1 (mixture of isomers) returned RAD54 inh 8.5, RAD52 anneal inh 58.1* and PAX8 inh HTS -13.9.
For O=C(c1ccccc1)c1ccccc1 the results were RAD54 inh 1.3 and RAD52 anneal inh 0.1.
`CCN(CC)c1ccc(N=Cc2ccc(N(CC)CC)cc2O)cc1` gave FN deposition inh 2.3.
Screening COc1cc(NC(=O)Cn2ncc(Cl)c(Cl)c2=O)c(C)cc1[N+](=O)[O-] returned RAD52 anneal inh -4.7, FN deposition inh 1.0 and PAX8 inh HTS 91.5*.
Screening CNC(=O)N(O)C1N(/N=C/c2ccccc2O)C(=S)SC1(C)C (centres undefined) returned RAD52 anneal inh -6.1, FN deposition inh 4.4 and PAX8 inh HTS 24.9.
`O=C(c1cccc2c1-c1ccccc1/C2=N/O)N1CCCCC1` gave RAD54 inh 4.1, FN deposition inh 8.8 and PAX8 inh HTS -3.6.
CCCC1=Nc2cc(C(=O)NCCCN3CCN(C)CC3)ccc2Sc2ccccc21 was read as RAD54 inh 1.7, RAD52 anneal inh 47.2, FN deposition inh 14.2 and PAX8 inh HTS 29.8.
CNC(=O)NC(=S)NC(=O)c1ccccc1Cl was read as RAD52 anneal inh -3.1, FN deposition inh 7.8 and PAX8 inh HTS -4.3.
`COc1ccc(S(=O)(=O)N(C)C[C@@H]2Oc3c(NC(=O)Nc4ccc(C(F)(F)F)cc4)cccc3C(=O)N([C@@H](C)CO)C[C@H]2C)cc1` gave RAD54 inh 1.1, RAD52 anneal inh 5.3, FN deposition inh 7.4 and PAX8 inh HTS 5.0.
Screening CN(C)c1cc[n+](CC(=O)Nc2ccc(Cl)c([N+](=O)[O-])c2)cc1 returned RAD54 inh 8.8, RAD52 anneal inh -8.3, FN deposition inh -7.4 and PAX8 inh HTS 62.9*.
CC(C)[C@H](NC(N)=O)C(=O)NNC(=O)COc1cccc(C(F)(F)F)c1 was read as RAD52 anneal inh -13.0, FN deposition inh -17.3 and PAX8 inh HTS 1.4.
`Cc1ccc(S(=O)(=O)N(C)C[C@@H]2OCCCC[C@H](C)Oc3ccc(NS(=O)(=O)c4cccs4)cc3C(=O)N([C@H](C)CO)C[C@@H]2C)cc1` gave RAD54 inh -3.4, RAD52 anneal inh -8.2, FN deposition inh -7.2 and PAX8 inh HTS 66.8*.
CC1C/C(=N\NC(=O)c2ccc(NS(=O)(=O)c3ccc(Br)cc3)cc2)CC(C)(C)C1 (centres undefined) was read as RAD52 anneal inh -4.0, FN deposition inh 4.3 and PAX8 inh HTS 86.2*.
`COc1ccc(-c2ccc3c(c2)[C@@H]2[C@@H](CCN2S(=O)(=O)c2ccc(F)cc2)[C@H](CO)N3C)cc1` gave RAD52 anneal inh 4.0, FN deposition inh 8.1 and PAX8 inh HTS 62.2*.
For CCCCN1CC(=O)N2[C@H]3c4cc(OC)ccc4OC[C@@H]3[C@H](C(=O)OCC)[C@]2(C)C1=O the results were RAD54 inh 3.4, RAD52 anneal inh -13.4, FN deposition inh -2.6 and PAX8 inh HTS -6.9.
O=C(Nc1ccc(F)cc1)N1[C@@H]2CNC[C@H]1C2c1ccc(-c2ccc(F)cc2)cc1 (some centres undefined) was read as RAD52 anneal inh 51.4*, FN deposition inh 4.3 and PAX8 inh HTS -0.8.
For C=CC[C@H](CC(=O)N(CCO)Cc1ccccc1)C(=O)N[C@H](COC(=O)[C@@H](CC=C)Cc1ccc(F)cc1)Cc1c[nH]c2ccccc12 the results were RAD54 inh 8.5, RAD52 anneal inh -7.6, FN deposition inh -0.2 and PAX8 inh HTS 82.0*.
For CCCOc1ccc(C(=O)Nc2c[nH]c(=O)[nH]c2=O)cc1 the results were RAD54 inh 1.5, RAD52 anneal inh -12.0, FN deposition inh 3.9 and PAX8 inh HTS -15.5.
For C[C@H]1CCCCO[C@H](CN(C)Cc2ccc(C(F)(F)F)cc2)[C@@H](C)CN([C@@H](C)CO)C(=O)c2cc(NC(=O)Nc3ccc4c(c3)OCO4)ccc2O1 the results were RAD54 inh -16.9, RAD52 anneal inh 6.8 and PAX8 inh HTS 45.8.
